Test results taken from ChEMBL document CHEMBL2346604, “Synthesis of nordihydroguaiaretic acid derivatives and their bioactivities on S. pombe and K562 cell lines” (Eur J Med Chem, 2013).
Values after ≈ are worked out from the molar mass of the structure shown. Active and inactive are the calls of the source. The rule behind the calls is not given here.

Experiments:
[1] = system: K562; test: Inhibitive ratio of growth metabolism of human K562 cells at 2 mg/L at 37 degC by TAM air microcalorimetry (reference value: 0%); assay type: functional
Outline: (§1)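 K562 cells in supplemented RPMI 1640 (10% FBS) seeded at 1×10⁶ cells/mL with compound at graded concentrations. Heat flow recorded in real time in an eight-channel isothermal microcalorimeter (TAM Air). Rate constant k derived from thermogenic growth curves. Inhibition ratio I = (k0 − kc)/k0 × 100% relative to untreated cells, and IC50 is the concentration at I = 50%. Mean ± S.D., n = 3.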

[2] = system: K562; test: Induction of apoptosis in human K562 cells assessed as mitochondrial transmembrane potential at 6 mg/L after 24 hrs by Rh123 staining based fluorescence spectrophotometer analysis (reference value: 277.9 +/-1.4%)
[3] = system: Schizosaccharomyces pombe; test: Inhibition of growth metabolism of Schizosaccharomyces pombe ACCC 20047 assessed as growth rate constant at 40 mg/L at 32 degC by TAM air microcalorimetry; assay type: functional
Outline: (§2)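 Cells seeded at 1×10⁶ cells/mL with compound at a range of concentrations. Heat output recorded continuously in a TAM Air isothermal microcalorimeter. Growth rate constant k taken from power-time curves. I = (k0 − kc)/k0 × 100%, and IC50 is the concentration giving I = 50%. n = 3.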

[4] = system: K562; test: Inhibitive ratio of growth metabolism of human K562 cells at 4 mg/L at 37 degC by TAM air microcalorimetry (reference value: 0%); assay type: functional; outline: as §1
[5] = system: K562; test: Induction of apoptosis in human K562 cells assessed as mitochondrial transmembrane potential at 6 mg/L after 18 hrs by Rh123 staining based fluorescence spectrophotometer analysis (reference value: 788.8 +/-1.0%); assay type: functional
[6] = system: Schizosaccharomyces pombe; test: Inhibition of growth metabolism of Schizosaccharomyces pombe ACCC 20047 assessed as growth rate constant at 380 mg/L at 32 degC by TAM air microcalorimetry; assay type: functional; outline: as §2
[7] = system: Schizosaccharomyces pombe; test: Inhibition of growth metabolism of Schizosaccharomyces pombe ACCC 20047 assessed as growth rate constant at 320 mg/L at 32 degC by TAM air microcalorimetry; assay type: functional; outline: as §2
[8] = system: Schizosaccharomyces pombe; test: Inhibitive ratio of growth metabolism of Schizosaccharomyces pombe ACCC 20047 at 240 mg/L at 32 degC by TAM air microcalorimetry (reference value: 0%); assay type: functional; outline: as §2
[9] = system: Schizosaccharomyces pombe; test: Inhibitive ratio of growth metabolism of Schizosaccharomyces pombe ACCC 20047 at 320 mg/L at 32 degC by TAM air microcalorimetry (reference value: 0%); assay type: functional; outline: as §2
[10] = system: Schizosaccharomyces pombe; test: Inhibitive ratio of growth metabolism of Schizosaccharomyces pombe ACCC 20047 at 160 mg/L at 32 degC by TAM air microcalorimetry (reference value: 0%); assay type: functional; outline: as §2
[11] = system: K562; test: Inhibitive ratio of growth metabolism of human K562 cells at 8 mg/L at 37 degC by TAM air microcalorimetry (reference value: 0%); assay type: functional; outline: as §1
[12] = system: K562; test: Inhibition of growth metabolism of human K562 cells assessed as growth rate constant at 5 mg/L at 37 degC by TAM air microcalorimetry; assay type: functional; outline: as §1
[13] = system: K562; test: Induction of apoptosis in human K562 cells assessed as mitochondrial transmembrane potential at 6 mg/L after 12 hrs by Rh123 staining based fluorescence spectrophotometer analysis (reference value: 668.2 +/-0.8%); assay type: functional
[14] = system: K562; test: Inhibitive ratio of growth metabolism of human K562 cells at 6 mg/L at 37 degC by TAM air microcalorimetry (reference value: 0%); assay type: functional; outline: as §1
[15] = system: K562; test: Induction of apoptosis in human K562 cells assessed as mitochondrial transmembrane potential at 4 mg/L after 24 hrs by Rh123 staining based fluorescence spectrophotometer analysis (reference value: 277.9 +/-1.4%); assay type: functional
[16] = system: K562; test: Inhibitive ratio of growth metabolism of human K562 cells at 3 mg/L at 37 degC by TAM air microcalorimetry (reference value: 0%); assay type: functional; outline: as §1
[17] = system: Schizosaccharomyces pombe; test: Inhibitive ratio of growth metabolism of Schizosaccharomyces pombe ACCC 20047 at 40 mg/L at 32 degC by TAM air microcalorimetry (reference value: 0%); assay type: functional; outline: as §2
[18] = system: Schizosaccharomyces pombe; test: Inhibition of growth metabolism of Schizosaccharomyces pombe ACCC 20047 assessed as growth rate constant at 80 mg/L at 32 degC by TAM air microcalorimetry; assay type: functional; outline: as §2
[19] = system: K562; test: Induction of late apoptosis in human K562 cells assessed as cell membrane structural changes, smaller nuclear size, chromatin assembly under nuclear envelope, clear nuclear membrane structure, lipid droplets in cytoplasm, protruded cell surface with red nucleus at 4 to 6 mg/L after 12 to 24 hrs by propidium iodide staining based fluorescence microscopy; assay type: functional
Outline: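 K562 groups at 0, 4.0 and 6.0 mg/L were held 12, 18 or 24 h at 37 °C in 5% CO2. Cells (1 mL) were collected, washed three times in PBS, stained with propidium iodide for 5 min in the dark and washed. Morphology of membrane, nucleus, chromatin and cytoplasm was scored against untreated controls.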

[20] = system: K562; test: Inhibition of growth metabolism of human K562 cells at 37 degC by TAM air microcalorimetry; assay type: functional, cell-based; outline: as §1
[21] = system: K562; test: Induction of apoptosis in human K562 cells assessed as mitochondrial transmembrane potential at 4 mg/L after 12 hrs by Rh123 staining based fluorescence spectrophotometer analysis (reference value: 668.2 +/-0.8%); assay type: functional
[22] = system: K562; test: Inhibition of growth metabolism of human K562 cells assessed as growth rate constant at 8 mg/L at 37 degC by TAM air microcalorimetry; assay type: functional; outline: as §1
[23] = system: K562; test: Inhibition of growth metabolism of human K562 cells assessed as growth rate constant at 2 mg/L at 37 degC by TAM air microcalorimetry; assay type: functional; outline: as §1
[24] = system: Schizosaccharomyces pombe; test: Inhibitive ratio of growth metabolism of Schizosaccharomyces pombe ACCC 20047 at 80 mg/L at 32 degC by TAM air microcalorimetry (reference value: 0%); assay type: functional; outline: as §2
[25] = system: Schizosaccharomyces pombe; test: Inhibitive ratio of growth metabolism of Schizosaccharomyces pombe ACCC 20047 at 380 mg/L at 32 degC by TAM air microcalorimetry (reference value: 0%); assay type: functional; outline: as §2
[26] = system: Schizosaccharomyces pombe; test: Inhibition of growth metabolism of Schizosaccharomyces pombe ACCC 20047 assessed as growth rate constant at 20 mg/L at 32 degC by TAM air microcalorimetry; assay type: functional; outline: as §2
[27] = system: K562; test: Inhibition of growth metabolism of human K562 cells assessed as growth rate constant at 3 mg/L at 37 degC by TAM air microcalorimetry; assay type: functional; outline: as §1
[28] = system: Schizosaccharomyces pombe; test: Inhibition of growth metabolism of Schizosaccharomyces pombe ACCC 20047 at 32 degC by TAM air microcalorimetry; assay type: functional, organism-based; outline: as §2
[29] = system: K562; test: Induction of apoptosis in human K562 cells assessed as mitochondrial transmembrane potential at 4 mg/L after 18 hrs by Rh123 staining based fluorescence spectrophotometer analysis (reference value: 788.8 +/-1.0%); assay type: functional
[30] = system: K562; test: Inhibition of growth metabolism of human K562 cells assessed as growth rate constant at 6 mg/L at 37 degC by TAM air microcalorimetry; assay type: functional; outline: as §1
[31] = system: Schizosaccharomyces pombe; test: Inhibitive ratio of growth metabolism of Schizosaccharomyces pombe ACCC 20047 at 20 mg/L at 32 degC by TAM air microcalorimetry (reference value: 0%); assay type: functional; outline: as §2
[32] = system: K562; test: Inhibition of growth metabolism of human K562 cells assessed as growth rate constant at 4 mg/L at 37 degC by TAM air microcalorimetry; assay type: functional; outline: as §1
[33] = system: K562; test: Inhibitive ratio of growth metabolism of human K562 cells at 5 mg/L at 37 degC by TAM air microcalorimetry (reference value: 0%); assay type: functional; outline: as §1
[34] = system: Schizosaccharomyces pombe; test: Inhibition of growth metabolism of Schizosaccharomyces pombe ACCC 20047 assessed as growth rate constant at 240 mg/L at 32 degC by TAM air microcalorimetry; assay type: functional; outline: as §2
[35] = system: Schizosaccharomyces pombe; test: Inhibition of growth metabolism of Schizosaccharomyces pombe ACCC 20047 assessed as growth rate constant at 160 mg/L at 32 degC by TAM air microcalorimetry; assay type: functional; outline: as §2

IC50 [20]: 5.87 µg/mL (≈ 16.4 µM)
SMILES: COc1ccc(C[C@@H](C)[C@@H](C)Cc2ccc(OC)c(OC)c2)cc1OC [TERAMEPROCOL]
inhibition at 2 µg/mL [1]: -12.8% | Activity [2]: 170.7% | Activity [3]: 0.00407 min⁻¹ | inhibition at 4 µg/mL [4]: 5.06% | Activity [5]: 331.5% | Activity [6]: 0.00143 min⁻¹ | Activity [7]: 0.00245 min⁻¹ | inhibition at 240 µg/mL [8]: 27.3% | inhibition at 320 µg/mL [9]: 44.7% | inhibition at 160 µg/mL [10]: 11.5% | inhibition at 8 µg/mL [11]: 79.6% | Activity [12]: 2.7992 ×10⁻⁴ /min | Activity [13]: 477.8% | inhibition at 6 µg/mL [14]: 52.9% | Activity [15]: 168% | inhibition at 3 µg/mL [16]: -5.88% | inhibition at 40 µg/mL [17]: 8.13% | Activity [18]: 0.00425 min⁻¹ | Activity [19]: Active | Activity [21]: 597.2% | Activity [22]: 8.5275 ×10⁻⁵ /min | Activity [23]: 4.7239 ×10⁻⁴ /min | inhibition at 80 µg/mL [24]: 4.06% | inhibition at 380 µg/mL [25]: 67.7% | Activity [26]: 0.00401 min⁻¹ | Activity [27]: 4.4342 ×10⁻⁴ /min | IC50 [28]: 330 µg/mL (≈ 921 µM) | Activity [29]: 615.3% | Activity [30]: 1.9712 ×10⁻⁴ /min | inhibition at 20 µg/mL [31]: 9.48% | Activity [32]: 3.9762 ×10⁻⁴ /min | inhibition at 5 µg/mL [33]: 33.2% | Activity [34]: 0.00322 min⁻¹ | Activity [35]: 0.00392 min⁻¹
